Screens as filed in PubChem BioAssay.
NS3 helicase inh: inhibitors of Hepatitis C virus NS3 helicase | NS3 helicase DNA unwinding, Cy5 molecular beacon fluorescence | inhibition, % at 10.9 µM | 0.56% of 290,000 active | AID 1800;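 active = inhibition above the mean of all tested compounds plus 3 SD, set per campaign, cut at about 35% in these data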;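 note: 0% = DMSO wells and 100% = thioflavine S control wells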
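Assay system – hepatitis C virus NS3 helicase domain fragment enzyme · Buffer or medium – MOPS pH 6.5, MgCl2, DTT, Tween20, BSA · Reagent – Cy5/quencher beacon DNA duplex and ATP to start · Compound – single 10.9 µM dose · Timing – 1 h at 25 °C · Technique – Cy5 beacon fluorescence read at start and 1 h · Measure – % inhibition of unwinding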
HCV core dimer: HCV core protein dimerization inhibition; TR-FRET GST/Flag-core106 dimerization, 1536-well; AID 1899; inhibition, % at 5 µM; 0.33% of 300,000 active;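 active = inhibition above the mean of all tested compounds plus 3 SD, set per screening campaign, cut at about 45% in these data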
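Material: Tagged HCV core106 pair (GST and Flag) | Amount: GST-core106 13.5 nM, Flag-core106 17 nM | Medium: KF-containing HEPES buffer, pH 7.45, DTT, CHAPS, BSA | Reagent: Eu donor and XL665 acceptor anti-tag antibodies | Schedule: 4 h at 22.5 °C | Technique: Time-resolved FRET, ex 340 nm, em 617 and 671 nm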
rCAG RNA binder: r(CAG) repeat RNA binding; TO-PRO-1 dye displacement fluorescence; AID 651821; 1.3% of 370,000 active; inhibition, % at 3 µM;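 active = inhibition above the plate cutoff, the mean of all test compounds on that plate plus 3 SD, cut at about 35% in these data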;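 note: 0% = DMSO alone and 100% = 100 µM mitoxantrone as full dye displacement; higher means more dye released from RNA so lower well fluorescence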
TAAR1 ag: agonists of human TAAR1; Q96RJ0; CHO RD-HGA16 TAAR1, Fluo-8 calcium fluorescence; vehicle wells 0%, saturating PEA agonist 100%; activation, % at 3 µM; 0.99% of 360,000 active; AID 624467;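 active = activation above the mean activation of all test compounds in the run plus 3 SD, cut at about 38% in these data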
Target sequence (Q96RJ0 whole entry, looked up): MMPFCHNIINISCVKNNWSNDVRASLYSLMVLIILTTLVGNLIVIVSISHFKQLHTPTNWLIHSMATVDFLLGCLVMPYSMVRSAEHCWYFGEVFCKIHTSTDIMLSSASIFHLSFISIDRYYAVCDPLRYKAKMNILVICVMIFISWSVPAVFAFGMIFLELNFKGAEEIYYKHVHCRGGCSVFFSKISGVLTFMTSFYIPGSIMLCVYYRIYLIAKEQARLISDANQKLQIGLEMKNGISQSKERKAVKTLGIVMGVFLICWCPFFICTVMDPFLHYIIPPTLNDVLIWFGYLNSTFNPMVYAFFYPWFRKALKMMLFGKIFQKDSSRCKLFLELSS
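System: CHO-derived RD-HGA16 cells with stable Gα16 and human TAAR1. Times: 17-24 h plating, Fluo-8 75 min 37 °C, 30 min RT. Measured by: calcium-sensitive Fluo-8 signal, excitation 470-495, emission 515-575 nm. Read-out basis: % activation relative to PEA EC100 response. Control set: DMSO and PEA EC100. Repeats: no replicates (n 1).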
TAAR1 antagonist: antagonists of human TAAR1; Q96RJ0; CHO RD-HGA16 TAAR1, Fluo-8 calcium fluorescence, antagonist; inhibition, % at 3 µM; 1.5% of 360,000 active; AID 624466;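 active = inhibition above a per-plate cutoff, the mean inhibition of test compounds on that plate plus 3 SD, cut at about 49% in these data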;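 note: 0% = DMSO plus EC80 beta-PEA response and 100% = DMSO alone without agonist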
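Test system: CHO RD-HGA16 cells bearing hTAAR1 | Reagent: β-PEA, EC80 | Compound dosing: 3 µM, single point | Schedule: Dye loading 75 min at 37 °C, then 30 min room temperature | Signal: Calcium fluorescence with Fluo-8 | Evaluation: Percent inhibition of PEA-evoked calcium signal, max/basal emission ratio | Control set: DMSO-only wells and EC80 β-PEA-stimulated wells | Repeats: Singlicate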
rCAG bind conf: r(CAG) RNA repeat binding, confirmation. shares compounds with rCAG RNA binder. TO-PRO-1 dye displacement fluorescence. inhibition, % at 3 µM. 70% of 4,300 active. AID 652065;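 active = inhibition above a per-plate cutoff, the mean inhibition of sample wells plus 3 SD, cut at about 35% in these data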;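 note: loss of TO-PRO-1 fluorescence as compound displaces dye from 1x1 AA loop RNA; 0% = DMSO only wells and 100% = 100 µM mitoxantrone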
dCAG dye counter: disrupts DNA CAG TO-PRO-1 complex, flagging rCAG hits; shares compounds with rCAG RNA binder; d(CAG) DNA oligo TO-PRO-1 dye displacement, fluorescence; inhibition, % at 3 µM; 94% of 4,300 active; AID 652068;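 active = inhibition above its plate's cutoff, the mean test-well inhibition plus 3 SD, cut at about 4.8% in these data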;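 note: 0% = DNA dye mix with DMSO and 100% = 100 µM mitoxantrone; hits displace the dye from DNA and so lower well fluorescence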
* marks the source's active call; other numbers are inactive results; · = no result given. Hits are enriched below; roughly 3.7% of the tested compounds scored in any of these assays.

SMILES	NS3 helicase inh	HCV core dimer	rCAG RNA binder	TAAR1 ag	TAAR1 antagonist	rCAG bind conf	dCAG dye counter
N#Cc1cccc(NC(=O)OC2CCC23CCC(c2ccccc2)CC3)c1 (stereo not drawn)	·	·	3	·	·	·	·
COc1cc(N=Nc2cccc(S(N)(=O)=O)c2)c2ccccc2c1N	-2	-50	52*	4	7	20	12*
O=C(CNS(=O)(=O)c1cccc2ccccc12)N1CCN(c2ncccn2)CC1	·	·	4	·	·	·	·
CC(=O)N1CCCN(C(=O)C2CCN(c3ncnc4c3sc3cccc(F)c34)CC2)CC1	·	·	4	·	·	·	·
O=C(NC(Nc1ncc(S(=O)(=O)c2ccc([N+](=O)[O-])cc2)s1)(C(F)(F)F)C(F)(F)F)c1ccc(Cl)cc1	7	11	46*	6	11	52*	14*
COc1cc(OC)c2c(O)c3c(=O)cc(C)oc3c(-c3c(OC)cc4cc5c(c(O)c4c3O)C(=O)CC(C)(O)O5)c2c1 (stereo not drawn)	·	·	44*	·	·	41*	22*
CCCCCCCCCCCCCCCC[n+]1ccc(C(N)=O)cc1	-61	-15	9	36	41	·	·
CCCCNC(=O)C[C@H]1C[C@@]2(C(=O)OC)C(=C[C@H](C(C)C)O[C@@H]2C2CC2)N(CCC2=CCCCC2)C1=O	·	·	-3	·	·	·	·
COc1cccc(CN2c3ccc(Br)cc3C(=O)CS2(=O)=O)c1	·	·	52*	5	22	39*	16*
CC1Cc2cc(/C=C3/SC(=S)NC3=O)ccc2O1 (stereo not drawn)	25	2	37*	-4	-8	23	5.9*
CCc1ccc(S(=O)(=O)/N=C2\C=C(Nc3ccc(O)cc3)C(=O)c3ccccc32)cc1	-24	-3	·	·	·	·	·
CN(Cc1ccccc1)C(=O)C1CCN(S(=O)(=O)c2ccc3nc4c(c(C(=O)O)c3c2)CCCC4)CC1	16	35	54*	0	5	54*	17*
CC(C)CNc1ccc2c(c1)OC[C@@H](CC(C)C)NS2(=O)=O	·	·	-1	·	·	·	·
CC(C)CC(C(=O)Nc1cccc(O)c1)N1C(=O)c2ccccc2C1=O (stereo not drawn)	3	10	4	4	-1	·	·
Cc1noc(NS(=O)(=O)c2ccc(NC(=O)c3cccc(S(=O)(=O)N(C)c4ccccc4)c3)cc2)c1C	·	·	73*	0	4	81*	37*
CN1C(=O)[C@@]2(C3=C(CCCC3=O)OC3=C2C(=O)OC2(CCCCC2)C3)c2ccccc21	·	·	2	1	-7	·	·
Cc1ccc2c(=O)cc(C(=O)Nc3ccc(S(=O)(=O)Nc4onc(C)c4C)cc3)oc2c1	7	1	61*	-1	1	37*	11*
CCN(C(=O)CN1CCN(c2nc(-c3ccccc3)cs2)CC1)c1ccccc1C	·	·	5	·	·	·	·
CCN(CC)c1ccc2cc(C(C)=O)c(=O)oc2c1	-2	-8	-62	16	4	·	·
COc1ccc(OC)c(/C=C/C(=O)OCC(=O)Nc2nnc(-c3ccccc3)o2)c1	·	·	45*	0	6	41*	15*
C[C@@H]1CCN(C2CC2)S(=O)(=O)c2c(cccc2N2CCC[C@H]2C)O1	·	·	6	·	·	·	·
COC(=O)C1=C(C)N(Cc2ccccc2C(F)(F)F)C(=NCc2cc(OC)c(OC)c(OC)c2)NC1CCc1ccccc1 (stereo not drawn)	·	·	9	18	6	·	·
COC(=O)c1cc(=O)nc(NN=C2c3ccccc3-c3ccccc32)s1	·	·	38*	0	13	94*	77*
COc1ccc(S[C@]2(C(=O)N3CCCC3)CC(=O)N(C(=O)C3CC3)[C@@H]2c2ccc(OC)cc2)cc1	·	·	8	·	·	·	·
N#C/C(=N\Nc1ccc(Cl)cc1)C(=O)c1ccccc1	-3	5	59*	1	4	58*	14*
CCc1ccc(S(=O)(=O)/N=C2\C=C(Nc3cccc(C(=O)O)c3)C(=O)c3ccccc32)cc1	-5	2	81*	0	0	76*	37*
